Results: ChEMBL document CHEMBL4477201, “Imidazopyridine and Pyrazolopiperidine Derivatives as Novel Inhibitors of Serine Palmitoyl Transferase” (J Med Chem, 2016)
Blank lines part the entries; values can stand above or below the compound they belong to. Active and inactive are the calls of the source. The calls are words filed in the database; no cut-off is given here.

Experiments:
[1] = molecular target: T1, Serine palmitoyltransferase 1 (Homo sapiens, UniProt O15269); test: (§1) Inhibition of SPT1 in human MCF7 cells assessed as suppression of 14C-serine incorporation into ceramide incubated for 2 hrs in presence of 4-HPR; assay type: cell-based
T1 sequence (O15269 whole entry): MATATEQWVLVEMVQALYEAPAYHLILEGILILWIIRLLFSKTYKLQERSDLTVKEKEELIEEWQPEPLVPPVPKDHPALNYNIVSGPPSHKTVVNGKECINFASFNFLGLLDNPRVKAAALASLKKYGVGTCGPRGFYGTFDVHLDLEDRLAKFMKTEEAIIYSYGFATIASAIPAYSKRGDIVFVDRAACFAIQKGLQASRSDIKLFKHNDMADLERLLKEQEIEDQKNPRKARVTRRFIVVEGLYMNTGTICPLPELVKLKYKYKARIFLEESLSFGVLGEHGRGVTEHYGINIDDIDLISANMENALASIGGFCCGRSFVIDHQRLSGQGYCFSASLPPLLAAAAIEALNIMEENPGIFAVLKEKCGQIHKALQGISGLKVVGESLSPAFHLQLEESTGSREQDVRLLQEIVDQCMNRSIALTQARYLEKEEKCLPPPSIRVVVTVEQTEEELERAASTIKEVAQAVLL
How it was run: (§2)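 Human MCF-7 cells incubated 2 h with a range of compound concentrations or DMSO control media. Medium contained 14C-serine plus 25 uM 4-HPR to activate SPT. 14C-serine-labeled ceramide products quantified to give EC50.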

Mus musculus [2] = test: Reduction in plasma C18:0 ceramide level in diet-induced obese C57BL6 mouse at 0.5 mg/kg administered daily through oral gavage for 28 days measured 2 hrs post last dose relative to lean control; assay type: functional, organism-based
How it was run: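 DIO mice received daily oral doses for 4 weeks as part of a dose-response study. Plasma was sampled 2 h after the final dose. Total and C18:0 plasma ceramides were measured and compared with those of lean control mice. At the end of dosing, the same cohort underwent an oral glucose tolerance test.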

[3] = molecular target: T1, Serine palmitoyltransferase 1; test: Inhibition of human SPT1 expressed in microsomes of HEK293 cells incubated for 1hr by LC/MS analysis
How it was run: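 SPT source was a microsomal fraction from HEK293 cells, with serine and palmitoyl coenzyme A as substrates. Formation of 3-ketodeoxysphinganine quantified by LC/MS. Inhibition determined at 10 concentrations per compound to give IC50.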

[4] = molecular target: T2, Serine palmitoyltransferase 1 (Homo sapiens) (UniProt O15269); test: as §1; assay type: cell-based; how it was run: as §2
T2 sequence (whole entry): T1 sequence (O15269 whole entry)

[5] = Fraction unbound in rat; assay type: ADME
Rattus norvegicus [6] = test: Increase in HDL level in cholic acid/cholesterol-fed Sprague-Dawley rat model of dyslipidemia administered bid through oral gavage measured after 1 week by FPLC analysis relative to vehicle-treated control; assay type: functional, organism-based
How it was run: (§3)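 Sprague Dawley rats fed a cholic acid/cholesterol diet for 14 days, then dosed orally BID for 7 days at five dose levels, n=6. Serum ceramides and VLDL and HDL cholesterol compared with vehicle (dose 0). Mean ± SEM; Dunnett's test, p<0.05.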

[7] = Dissociation constant, pKa of the compound; assay type: physicochemical
[8] = Lipophilicity, log P of compound; assay type: physicochemical; conditions: octanol/water
[9] = Drug uptake in diet-induced obese C57Bl/6 mouse liver at 1 mg/kg, po qd for 4 weeks measured 6 hrs post last dose; assay type: ADME, organism-based; conditions: read-out: Drug uptake
How it was run: (§4)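 Male DIO mice dosed orally for 4 weeks. Sacrificed 6 h after the last dose. Compound measured in serum (ng/mL) and liver (ng/g), and the liver:serum ratio calculated.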

[10] = AUC (0 to 24 hrs) in Sprague-Dawley rat at 1 mg/kg, iv; assay type: ADME, organism-based; design: time < 24 hr, dose 1 mg/kg, route intravenous; conditions: in vivo
How it was run: (§5)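 Single dose to fasted male Sprague Dawley rats, IV at 1 mg/kg or oral at 3 mg/kg. Plasma levels followed to derive AUC0-24hr, Cmax, half-life, Vdss and oral bioavailability.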

[11] = Cmax in Sprague-Dawley rat at 1 mg/kg, iv; assay type: ADME, organism-based; design: dose 1 mg/kg, route intravenous; conditions: in vivo; how it was run: as §5
[12] = Half life in Sprague-Dawley rat at 1 mg/kg, iv; assay type: ADME, organism-based; conditions: in vivo; how it was run: as §5
[13] = Volume of distribution at steady state in Sprague-Dawley rat at 1 mg/kg, iv; assay type: ADME, organism-based; conditions: in vivo, read-out: Vdss; how it was run: as §5
[14] = AUC (0 to 24 hrs) in Sprague-Dawley rat at 3 mg/kg,po; assay type: ADME, organism-based; design: time < 24 hr, dose 3 mg/kg, route oral; conditions: in vivo; how it was run: as §5
[15] = Cmax in Sprague-Dawley rat at 3 mg/kg,po; assay type: ADME, organism-based; design: dose 3 mg/kg, route oral; conditions: in vivo; how it was run: as §5
[16] = Half life in Sprague-Dawley rat at 3 mg/kg,po; assay type: ADME, organism-based; conditions: in vivo; how it was run: as §5
[17] = Volume of distribution at steady state in Sprague-Dawley rat at 3 mg/kg,po; assay type: ADME, organism-based; conditions: in vivo
How it was run: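 Male Sprague Dawley rats, fasted, single oral dose of 3 mg/kg. A parallel arm received 1 mg/kg IV. Plasma was sampled for pharmacokinetics over 0-24 hr. Steady-state volume of distribution is reported […], in mL/kg.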

[18] = Oral bioavailability in Sprague-Dawley rat at 3 mg/kg; assay type: ADME, organism-based; conditions: in vivo; how it was run: as §5
Mus musculus [19] = test: Reduction in total plasma ceramide level in C57BL6 mouse administered through gavage after 6 hrs by mass spectrometry relative to vehicle-treated control; assay type: functional
How it was run: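 Normal C57bl6 mice given a single oral dose at six dose levels, n=3 per group. Plasma collected 6 h post dose. C16:0, C20:0, C22:0, C24:0 and C24:1 ceramides measured by mass spectrometry and summed; total reduction calculated versus vehicle. ED50 derived from the dose-response; mean ± SEM.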

Rattus norvegicus [20] = test: Reduction in vLDL level in cholic acid/cholesterol-fed Sprague-Dawley rat model of dyslipidemia at 60 mg/kg administered bid through oral gavage measured after 1 week by FPLC analysis relative to vehicle-treated control; assay type: functional, organism-based; how it was run: as §3
Rattus norvegicus [21] = test: Reduction in total plasma ceramide level in cholic acid/cholesterol-fed Sprague-Dawley rat model of dyslipidemia at 30 to 60 mg/kg administered bid through oral gavage measured after 1 week by FPLC analysis relative to vehicle-treated control; assay type: functional, organism-based; how it was run: as §3
Mus musculus [22] = test: Reduction in total plasma ceramide level in diet-induced obese C57BL6 mouse administered daily through oral gavage for 28 days measured 2 hrs post last dose relative to lean control; assay type: functional, organism-based
How it was run: (§6)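 DIO mice dosed orally for 28 days, with myriocin as positive control and lean mice as reference. Total and C18:0 plasma ceramides measured 2 h after the final dose.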

Mus musculus [23] = test: Reduction in plasma C18:0 ceramide level in diet-induced obese C57BL6 mouse at 1 to 60 mg/kg administered daily through oral gavage for 28 days measured 2 hrs post last dose relative to lean control; assay type: functional, organism-based; how it was run: as §6
[24] = Toxicity in rat assessed as induction of gastric enteropathy during 14 days toxicology study; conditions: in vivo, 336 h
Mus musculus [25] = test: Reduction in serum insulin AUC in diet-induced obese C57BL6 mouse at 1 to 60 mg/kg, po qd for 4 weeks by oral glucose tolerance test relative to lean control; assay type: functional, organism-based
How it was run: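 After 4 weeks of oral dosing, DIO mice underwent an oral glucose tolerance test. Insulin and glucose AUC compared with lean mice; trend assessed by ANOVA trend analysis.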

[26] = Toxicity in diet-induced obese C57Bl/6 mouse assessed as change in food intake at 1 to 60 mg/kg, po qd for 4 weeks; assay type: organism-based; conditions: in vivo, 672 h
How it was run: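 Food intake monitored in DIO mice during 4 weeks of daily oral dosing.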

[27] = Drug uptake in diet-induced obese C57Bl/6 mouse serum at 1 mg/kg, po qd for 4 weeks measured 6 hrs post last dose; assay type: ADME, organism-based; conditions: read-out: Drug uptake; how it was run: as §4
[28] = Drug uptake in diet-induced obese C57Bl/6 mouse serum at 3 mg/kg, po qd for 4 weeks measured 6 hrs post last dose; assay type: ADME, organism-based; conditions: read-out: Drug uptake; how it was run: as §4
[29] = Drug uptake in diet-induced obese C57Bl/6 mouse serum at 10 mg/kg, po qd for 4 weeks measured 6 hrs post last dose; assay type: ADME, organism-based; conditions: read-out: Drug uptake; how it was run: as §4
[30] = Drug uptake in diet-induced obese C57Bl/6 mouse serum at 30 mg/kg, po qd for 4 weeks measured 6 hrs post last dose; assay type: ADME, organism-based; conditions: read-out: Drug uptake; how it was run: as §4
[31] = Drug uptake in diet-induced obese C57Bl/6 mouse serum at 60 mg/kg, po qd for 4 weeks measured 6 hrs post last dose; assay type: ADME, organism-based; conditions: read-out: Drug uptake; how it was run: as §4
[32] = Drug uptake in diet-induced obese C57Bl/6 mouse liver at 3 mg/kg, po qd for 4 weeks measured 6 hrs post last dose; assay type: ADME, organism-based; conditions: read-out: Drug uptake; how it was run: as §4
[33] = Drug uptake in diet-induced obese C57Bl/6 mouse liver at 10 mg/kg, po qd for 4 weeks measured 6 hrs post last dose; assay type: ADME, organism-based; conditions: read-out: Drug uptake; how it was run: as §4
[34] = Drug uptake in diet-induced obese C57Bl/6 mouse liver at 30 mg/kg, po qd for 4 weeks measured 6 hrs post last dose; assay type: ADME, organism-based; conditions: read-out: Drug uptake; how it was run: as §4
[35] = Drug uptake in diet-induced obese C57Bl/6 mouse liver at 60 mg/kg, po qd for 4 weeks measured 6 hrs post last dose; assay type: ADME, organism-based; conditions: read-out: Drug uptake; how it was run: as §4
[36] = Ratio of drug uptake in diet-induced obese C57Bl/6 mouse liver to serum at 1 mg/kg, po qd for 4 weeks measured 6 hrs post last dose; assay type: ADME, organism-based; how it was run: as §4
[37] = Ratio of drug uptake in diet-induced obese C57Bl/6 mouse liver to serum at 3 mg/kg, po qd for 4 weeks measured 6 hrs post last dose; assay type: ADME, organism-based; how it was run: as §4
[38] = Ratio of drug uptake in diet-induced obese C57Bl/6 mouse liver to serum at 10 mg/kg, po qd for 4 weeks measured 6 hrs post last dose; assay type: ADME, organism-based; how it was run: as §4
[39] = Ratio of drug uptake in diet-induced obese C57Bl/6 mouse liver to serum at 30 mg/kg, po qd for 4 weeks measured 6 hrs post last dose; assay type: ADME, organism-based; how it was run: as §4
[40] = Ratio of drug uptake in diet-induced obese C57Bl/6 mouse liver to serum at 60 mg/kg, po qd for 4 weeks measured 6 hrs post last dose; assay type: ADME, organism-based; how it was run: as §4
Mus musculus [41] = test: Reduction in total liver ceramide level in diet-induced obese C57BL6 mouse at 1 to 60 mg/kg administered daily through oral gavage for 28 days measured 6 hrs post last dose relative to lean control; assay type: functional, organism-based
How it was run: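 Liver total ceramide levels measured in DIO mice after 4 weeks of oral dosing.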

SMILES: CCCCCCC(=O)CCCCCC/C=C/C[C@@H](O)[C@H](O)[C@@](N)(CO)C(=O)O [MYRIOCIN]
EC50 [1]: 49.5 nM
Activity (Mus musculus [2]): Active

IC50 [3]: 5.19 nM
inhibition [4]: Dose-dependent effect
EC50 [1]: 977 nM
fraction unbound [5]: < 0.02
pKa [7]: 4.73
logP [8]: 3.97
concentration at 6 h [9]: 463 ng/g
AUC(0-t) at 24 h [10]: 1270 ng·h/mL
Cmax [11]: 2540 ng/mL
half-life [12]: 2.13 h
Vd [13]: 0.574 L/kg
AUC(0-t) at 24 h [14]: 2920 ng·h/mL
Cmax [15]: 1500 ng/mL
half-life [16]: 1.48 h
Vdss [17]: 1.84 L/kg
bioavailability [18]: 75%
concentration at 6 h [27]: 88 ng/mL
concentration at 6 h [28]: 264 ng/mL
concentration at 6 h [29]: 341 ng/mL
concentration at 6 h [30]: 677 ng/mL
concentration at 6 h [31]: 3350 ng/mL
concentration at 6 h [32]: 789 ng/g
concentration at 6 h [33]: 2850 ng/g
concentration at 6 h [34]: 6580 ng/g
concentration at 6 h [35]: 181000 ng/g
Kp at 6 h [36]: 5
Kp at 6 h [37]: 3
Kp at 6 h [38]: 8
Kp at 6 h [39]: 10
Kp at 6 h [40]: 54
SMILES: CCCCCCC(=O)c1cc(-c2ccc(CC(=O)O)cc2)c2nccn2c1
Activity (Rattus norvegicus [6]): Dose-dependent effect
Activity (Mus musculus [19]): Dose-dependent effect
ED50 (Mus musculus [19]; C57BL6, po): 1.04 mg/kg
Activity (Rattus norvegicus [20]): Active
Activity (Rattus norvegicus [21]): Active
Activity (Mus musculus [22]): Dose-dependent effect
Activity (Mus musculus [23]): Active
Activity [24]: Toxic
Activity (Mus musculus [25]): Active
Activity [26]: Non-Toxic
Activity (Mus musculus [41]): Active
